We go through five compounds from ChEMBL document CHEMBL1140308, “A new synthetic agent with potent but selective cytotoxic activity against cancer” (2005).

Molecules are shown by their SMILES.

Holding throughout (format): functional
Experiment [1] relates to HL-60. The experiment can be described thus: Concentration required to inhibit the growth of human leukemia cancer HL-60 cell line by 50% after 120 hours; determined by MTT assay. Conditions: HL-60, 120 h. The essentials:
(§1)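 Cells (A549, HCT-116, SK-MEL-2 in DMEM; HL-60, MCF-7 in RPMI 1640; 10% FBS) seeded at 1000-1500/well, six wells per concentration, and precultured 1 day. Added 2 µM working solution and 10-fold serial dilutions, or vehicle. MTT read at 544 nm after 120 h at 37 °C, with T0 reference plates. GI50 is 50% of control growth; ≥3 independent runs.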

Experiment [2] deals with MCF7. Nature of the experiment: Concentration required to inhibit the growth of human breast cancer MCF-7 cell line by 50% after 120 hours; determined by MTT assay. Conditions: MCF7, 120 h. The essentials:
as §1

For experiment [3], the system named is SK-MEL-2. The experiment can be described thus: Concentration required to inhibit the growth of human malenoma cancer SK-MEL-2 cell line by 50% after 120 hours; determined by MTT assay. Conditions: SK-MEL-2, 120 h. The essentials:
as §1

The subject of experiment [4] is A549. Nature of the experiment: Concentration required to inhibit human […] lung cancer A549 cell growth by 50% after 120 hours; determined by MTT assay. Conditions: A549, 120 h. The essentials: as §1
Experiment [5] concerns HCT-116. The experiment can be described thus: Concentration required to inhibit the growth of human colon cancer HCT116 cell line by 50% to initial after 120 hours; determined using MTT assay. The conditions noted are these: HCT-116, 120 h.
For experiment [6], the system named is HL-60. The experiment can be described thus: Concentration required to cause lethality in human leukemia cancer HL-60 cell line by 50% after 120 hours; determined by MTT assay. Conditions: HL-60, 120 h. The essentials:
(§2)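 Cells (DMEM for HCT-116, SK-MEL-2, A549; RPMI 1640 for HL-60, MCF-7; 10% FBS) were seeded at 1000-1500 per well and precultured 1 day. Methanesulfonate-salt drug was added as 10-fold serial dilutions from a 2 μM working solution, six wells per concentration. MTT absorbance was read at 544 nm after 120 h at 37 °C against T0 plates. LC50 is 50% reduction of initial cell number; values are the mean of ≥3 independent determinations.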

Experiment [7] relates to HCT-116. The experiment can be described thus: Concentration required to cause lethality in human colon cancer HCT116 cell line by 50% after 120 hours; determined by MTT assay. Conditions: HCT-116, 120 h. The essentials: as §2
Experiment [8] deals with SK-MEL-2. The experiment can be described thus: Concentration required to cause lethality in human malenoma cancer SK-MEL-2 cell line by 50% after 120 hrs; determined by MTT assay. The conditions noted are these: SK-MEL-2, 120 h. The method, boiled down:
as §2

For experiment [9], the system named is A549. The experiment can be described thus: Concentration required to cause lethality in human […] lung cancer A549 cell line by 50% after 120 hours; determined by MTT assay. Conditions: A549, 120 h. The essentials:
as §2

Experiment [10] relates to MCF7. The experiment can be described thus: Concentration required to cause lethality in human breast cancer MCF-7 cell line by 50% after 120 hours; determined by MTT assay. Conditions: MCF7, 120 h. The essentials:
as §2

Experiment [11] has as its system A549. The experiment can be described thus: Concentration required for inhibition of human […] lung cancer A549 cell growth by 50%, after 120 hours; determined by MTT assay. Conditions: A549, 120 h. The method, boiled down:
as §1

As for `CN(C)CCN1C(=O)c2cccc3cc([N+](=O)[O-])cc(c23)C1=O` [MITONAFIDE], the GI50 is 45 nM in the experiment on HL-60 [1]; 245 nM with MCF7 [2]; 150 nM with SK-MEL-2 [3]; 65 nM in the experiment with A549 [4]; 250 nM in the experiment with HCT-116 [5]. Also, the CC50 in the experiment on HL-60 [6] (read-out: LC50 (the source's name)) stood at 400 nM.

Turning to `CN(CCCNc1ccc2ncn3c4ccccc4c(=O)c1c23)CCCN1C(=O)c2cccc3cc([N+](=O)[O-])cc(c23)C1=O`, the GI50 amounted to 120 nM in the experiment with HL-60 [1]; 50 nM in the experiment on MCF7 [2]; 150 nM in the experiment with SK-MEL-2 [3]; 25 nM in the experiment on A549 [4]; 8 nM in the experiment with HCT-116 [5]. Besides, the 50% lethal concentration (LC50) in the experiment on HCT-116 [7] was 220 nM; in the experiment with HL-60 [6], 500 nM; with SK-MEL-2 [8], above 1000 nM; with A549 [9] it was 500 nM; in the experiment with MCF7 [10], above 1000 nM.

On to `O=C1c2cccc3cc([N+](=O)[O-])cc(c23)C(=O)N1CCCN1CCN(CCCNc2ccc3ncn4c5ccccc5c(=O)c2c34)CC1`, for which the concentration for 50% growth inhibition (GI50) came out at 3.5 nM in the experiment with HL-60 [1]; 3.2 nM with MCF7 [2]; 4 nM in the experiment with SK-MEL-2 [3]; 0.6 nM in the experiment with A549 [4]; 0.5 nM in the experiment on HCT-116 [5]. The LC50 was 32 nM in the experiment on HCT-116 [7]; 33 nM with HL-60 [6]; 60 nM in the experiment on SK-MEL-2 [8]; 35 nM in the experiment with A549 [9]; above 1000 nM in the experiment on MCF7 [10].

Take `COc1ccc2nc3cc(Cl)ccc3c(NCCCN3CCN(CCCNc4ccc5ncn6c7ccccc7c(=O)c4c56)CC3)c2c1`: the GI50 was determined as 400 nM in the experiment on HL-60 [1]; 400 nM in the experiment on MCF7 [2]; 300 nM in the experiment with SK-MEL-2 [3]; 8 nM in the experiment on A549 [4]; 3.8 nM with HCT-116 [5]. The median lethal concentration (LC50) in the experiment on HCT-116 [7], in the experiment with HL-60 [6], in the experiment on SK-MEL-2 [8], with A549 [9] and with MCF7 [10] was above 1000 nM each time.

For `Nc1cc2c3c(cccc3c1)C(=O)N(CCCN1CCN(CCCNc3ccc4ncn5c6ccccc6c(=O)c3c45)CC1)C2=O`, the GI50 in the experiment on HL-60 [1] is 5 nM; with MCF7 [2] it was 32 nM; in the experiment with SK-MEL-2 [3] it was 15 nM; in the experiment on A549 [11], 2.5 nM; in the experiment with HCT-116 [5] it was 2.2 nM. For the same compound, the median lethal concentration (LC50) in the experiment with HCT-116 [7] was 80 nM; with HL-60 [6], 450 nM; in the experiment on SK-MEL-2 [8], 750 nM; with A549 [9], 100 nM; with MCF7 [10], above 1000 nM.
